Activity calls are given as the source filed them. The rule behind the calls is not given here.
Legend:
Format in all cases: functional, cell-based
SK-N-SH [1] = test: Cytotoxicity against human SK-N-SH cells after 72 hrs by MTT assay
Procedure, shortened: (§1)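 Cells grown in DMEM with 10% FBS at 37 °C, 5% CO2. 2000 cells per well in 96-well plates, allowed to adhere. Compounds were dissolved in DMSO, diluted in medium and added at 0–30 µM, 8 wells per concentration, for 72 h. MTT at 0.5 mg/mL for 4 h, then DMSO solubilization and absorbance at 490 nm. IC50 from concentration plots; at least 2 independent assays.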

MCF7 [2] = test: Cytotoxicity against human MCF7 cells after 72 hrs by MTT assay; conditions: MCF7, 72 h; procedure, shortened: as §1
HeLa = test: Cytotoxicity against human HeLa cells after 72 hrs by MTT assay; procedure, shortened: as §1
SK-N-SH [3] = test: Cell cycle arrest in human SK-N-SH cells assessed as G1 phase accumulation
MCF7 [4] = test: Cell cycle arrest in human MCF7 cells assessed as G2 phase accumulation

Row | Structure (SMILES) | IC50 (SK-N-SH [1]) [µM] | IC50 (MCF7 [2]) [µM] | IC50 (HeLa) [µM] | Activity (SK-N-SH [3]) | Activity (MCF7 [4])
1 | C[C@@H]1CC[C@@]2(OC1)O[C@H]1C[C@H]3[C@@H]4CC=C5C[C@@H](O[C@H]6O[C@@H](CO)[C@H](O)[C@@H](O)[C@@H]6NC(=O)CCCCC(=O)N[C@H]6[C@H](O[C@H]7CC[C@@]8(C)C(=CC[C@H]9[C@@H]%10C[C@@H]%11O[C@]%12(CC[C@@H](C)CO%12)[C@@H](C)[C@@H]%11[C@@]%10(C)CC[C@@H]98)C7)O[C@H](CO)[C@@H](O)[C@@H]6O)CC[C@]5(C)[C@H]4CC[C@]3(C)[C@H]1[C@@H]2C | 19.5 | 19.2 | > 20 | – | –
2 | C[C@@H]1CC[C@@]2(OC1)O[C@H]1C[C@H]3[C@@H]4CC=C5C[C@@H](O[C@@H]6O[C@H](CO)[C@@H](O)[C@H](O)[C@H]6NC(=O)CCCCC6CCSS6)CC[C@]5(C)[C@H]4CC[C@]3(C)[C@H]1[C@@H]2C (stereo partly drawn) [ALPHA LIPOYL] | 4.8 | 6.9 | 7.3 | – | –
3 | CC(=O)N[C@H]1[C@H](O[C@H]2CC[C@@]3(C)C(=CC[C@H]4[C@@H]5C[C@@H]6O[C@]7(CC[C@@H](C)CO7)[C@@H](C)[C@@H]6[C@@]5(C)CC[C@@H]43)C2)O[C@H](CO)[C@@H](O)[C@@H]1O | 11.6 | 18.3 | 21.5 | – | –
4 | CC(=O)N[C@@H](C)C(=O)N[C@H]1[C@H](O[C@H]2CC[C@@]3(C)C(=CC[C@H]4[C@@H]5C[C@@H]6O[C@]7(CC[C@@H](C)CO7)[C@@H](C)[C@@H]6[C@@]5(C)CC[C@@H]43)C2)O[C@H](CO)[C@@H](O)[C@@H]1O | 15.3 | 11 | 20 | – | –
5 | C[C@@H]1CC[C@@]2(OC1)O[C@H]1C[C@H]3[C@@H]4CC=C5C[C@@H](O[C@@H]6O[C@H](CO)[C@@H](O)[C@H](O)[C@H]6NC(=O)CCCCC(=O)O)CC[C@]5(C)[C@H]4CC[C@]3(C)[C@H]1[C@@H]2C | 16.3 | 11.3 | > 20 | – | –
6 | C[C@@H]1CC[C@@]2(OC1)O[C@H]1C[C@H]3[C@@H]4CC=C5C[C@@H](O[C@@H]6O[C@H](CO)[C@@H](O)[C@H](O)[C@H]6NC(=O)CCC(=O)O)CC[C@]5(C)[C@H]4CC[C@]3(C)[C@H]1[C@@H]2C | 14.1 | 22 | 13.9 | – | –
7 | C[C@@H]1CC[C@@]2(OC1)O[C@H]1C[C@H]3[C@@H]4CC=C5C[C@@H](O[C@@H]6O[C@H](CO)[C@@H](O)[C@H](O)[C@H]6NC(=O)c6ccccc6)CC[C@]5(C)[C@H]4CC[C@]3(C)[C@H]1[C@@H]2C | 14.9 | 19.4 | 18 | Active | Active

— ChEMBL document CHEMBL1143914, “Synthesis and cytotoxic activity of diosgenyl saponin analogues” (Bioorg Med Chem, 2008)
